{"data": "Results of several laboratories", "target": "Tyrosine-protein kinase ABL2 (ABL2, Homo sapiens, UniProt P42684)", "note": "Compare with care: the assays were run in different laboratories."}
{"Compound": "COc1cc2ncnc(Nc3ccc(Oc4ccccc4)cc3C)c2cc1OC", "observed": "enzyme activity", "mode": "inhibitor", "concentration": "1 µM", "quantity": "inhibition", "value": "16%"}
{"Compound": "O=C1Nc2ccc(Cl)cc2C1=Cc1cc(Cl)c(O)c(Cl)c1", "observed": "cell-free assay", "concentration": "0.5 µM", "quantity": "remaining signal", "value": "80.4%"}
{"Compound": "CCCOc1ccc(OC)c(F)c1C(=O)c1ccc(C(=O)N[C@@H]2CNC[C@H]2NC(=O)c2ccc3[nH]ncc3c2)cc1", "observed": "enzyme activity", "mode": "inhibitor", "concentration": "10 µM", "quantity": "remaining activity", "value": "89%"}
{"Compound": "CC(C)(C)c1nc(-c2cccc(NS(=O)(=O)c3c(F)cccc3F)c2F)c(-c2ccnc(N)n2)s1", "observed": "enzyme activity", "mode": "inhibitor", "technique": "radiometric", "concentration": "1 µM", "quantity": "remaining activity", "value": "77%"}
{"Compound": "CC(C)(O)[C@H]1CC[C@H](Nc2ccc3ncc(-c4cccc(C(F)(F)F)c4)n3n2)CC1", "observed": "enzyme activity", "mode": "inhibitor", "concentration": "1 µM", "quantity": "remaining activity", "value": "76.5%"}
{"Compound": "CN(C(=O)c1ccccc1)c1cc(N(C)c2ccc3c(c2)CCc2ccc(C(=O)NCCN4CCOCC4)cc2C3=O)ccc1F", "observed": "cell-free assay", "technique": "competition with immobilised ligand", "concentration": "1 µM", "quantity": "remaining binding", "value": "100%"}
{"Compound": "CNC(=O)c1cc(Oc2ccc(NC(=O)Nc3ccc(Cl)c(C(F)(F)F)c3)cc2)ccn1", "observed": "enzyme activity", "mode": "inhibitor", "concentration": "0.3 µM", "quantity": "inhibition", "value": "11%"}
{"Compound": "C=CC(=O)Nc1cc(Nc2nccc(Nc3cc(Cl)c(F)cc3C(C)(C)O)n2)c(OC)cc1N1CC[C@@H](N(C)C)C1", "observed": "enzyme activity", "mode": "inhibitor", "concentration": "1 µM", "quantity": "inhibition", "value": "18%"}
{"Compound": "CC/C(=N\\NC(=O)NCc1cccc(O)c1)c1ccc(O)c(C)c1O", "observed": "enzyme activity", "mode": "inhibitor", "concentration": "0.1 µM", "quantity": "inhibition", "value": "-0.2%"}
{"Compound": "CCN(CC)CCNC(=O)c1c(C)[nH]c(/C=C2\\C(=O)Nc3ccc(F)cc32)c1C", "observed": "binding", "technique": "competition with immobilised ligand", "concentration": "10 µM", "quantity": "inhibition", "value": "77%"}
{"Compound": "O=C(Nc1ccc(Oc2ccc(F)cc2)cc1)N1CCc2ncccc2[C@H]1c1ccc(F)cc1", "observed": "cell-free assay", "technique": "competition with immobilised ligand", "concentration": "1 µM", "quantity": "remaining binding", "value": "88%"}
{"Compound": "N#CCCc1ccc2c(c1)-c1[nH]c3ccc([N+](=O)[O-])cc3c1CC(=O)N2", "observed": "cell-free assay", "concentration": "0.5 µM", "quantity": "remaining signal", "value": "49.8%"}
{"Compound": "COc1cc2nccc(Oc3ccc(NC(=O)c4c5n(n(-c6ccc(F)cc6)c4=O)CCCC5)cc3)c2cc1OC", "observed": "enzyme activity", "mode": "inhibitor", "concentration": "0.1 µM", "quantity": "inhibition", "value": "36%"}
{"Compound": "CCN(CC)c1ccc(C2=NNC(=O)CC2C)cc1[N+](=O)[O-] (centres unmarked)", "observed": "enzyme activity", "mode": "inhibitor", "concentration": "10 µM", "quantity": "remaining activity", "value": "89%"}
{"Compound": "C[C@H](c1ccc(F)cc1)N(Cc1cccc(C(=O)O)c1)C(=O)c1cnc2ccccc2c1", "observed": "cell-free assay", "technique": "competition with immobilised ligand", "concentration": "1 µM", "quantity": "remaining binding", "value": "82%"}
{"Compound": "Cc1ccc(C(=O)NCc2ccsc2)cc1C#Cc1cn(C(C)C)c2ncnc(N)c12", "observed": "enzyme activity", "mode": "inhibitor", "concentration": "1 µM", "quantity": "activity vs control", "value": "6%"}
{"Compound": "Cc1ccc(Nc2nccc(N(C)c3ccc4c(C)n(C)nc4c3)n2)cc1S(N)(=O)=O", "observed": "enzyme activity", "mode": "inhibitor", "concentration": "10 µM", "quantity": "inhibition", "value": "84%"}
{"Compound": "Cn1cc(Cl)c2c(Oc3c(F)cc(Nc4cc(Cl)nc(N)n4)cc3F)ccnc21", "observed": "cell-free assay", "technique": "competition with immobilised ligand", "concentration": "0.1 µM", "quantity": "remaining binding", "value": "99%"}
{"Compound": "CNC(=O)c1cc2c(Oc3ccc(NC(=O)C4(C(=O)Nc5ccc(F)cc5)CC4)cc3)ccnc2cc1OC", "observed": "enzyme activity", "mode": "inhibitor", "technique": "radiometric", "concentration": "1 µM", "quantity": "inhibition", "value": "88%"}
{"Compound": "CN(C)c1ncnc(-c2ccc3nc(Nc4cc(CN5CCN(C(=O)CC(F)(F)F)CC5)ccn4)[nH]c3c2)c1Cl", "observed": "cell-free assay", "technique": "competition with immobilised ligand", "concentration": "1 µM", "quantity": "remaining binding", "value": "71%"}
{"Compound": "Cc1sc(C(=O)NC2COC2)cc1-n1cc(NC(=O)Nc2c(F)cccc2Cl)cn1", "observed": "enzyme activity", "mode": "inhibitor", "concentration": "10 µM", "quantity": "remaining activity", "value": "123%"}
{"Compound": "COCCOc1nc(-c2ccc(Cl)nc2)nc2c1CN(C(=O)c1ncn3ccccc13)CC2", "observed": "cell-free assay", "technique": "competition with immobilised ligand", "concentration": "0.1 µM", "quantity": "remaining binding", "value": "100%"}
{"Compound": "Cc1cnc(NC2CCOCC2)nc1-n1cnc(C(=O)NC(CN)c2cc(F)cc(Cl)c2)c1 (centres unmarked)", "observed": "enzyme activity", "mode": "inhibitor", "technique": "radiometric", "concentration": "1 µM", "quantity": "remaining activity", "value": "87%"}
